Experimental data from ChEMBL document CHEMBL4190280, “Topological pattern for the search of new active drugs against methicillin resistant Staphylococcus aureus” (2017).
In brackets after ≈: the same amount, converted by molar mass.

Columns and labels:
Staphylococcus aureus [1] = assay: Antibacterial activity against methicillin-resistant Staphylococcus aureus subsp. aureus Rosenbach 1884; assay type: functional
Method in brief: (§1)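 In vitro testing against MRSA by standard techniques, following the Spanish Society of Clinical Microbiology and Infectious Diseases (SEIMC) recommended protocol. MIC and MBC were determined, with concentrations compared in double (twofold) dilution steps.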

Staphylococcus aureus [2] = assay: Bactericidal activity against methicillin-resistant Staphylococcus aureus subsp. aureus Rosenbach 1884; assay type: functional; method in brief: as §1

| Compound | MIC (Staphylococcus aureus [1]) [µg/mL] | MBC (Staphylococcus aureus [2]) [µg/mL] |
| --- | --- | --- |
| O=C(O)c1cn(C2CC2)c2cc(Cl)c(F)cc2c1=O | 32 (≈ 114 µM) | 512 (≈ 1820 µM) |
| O=C(O)c1cn(C2CC2)c2cc(F)c(F)cc2c1=O | 64 (≈ 241 µM) | > 512 |
| COc1cc2c(cc1OC)CN(c1cc3c(cc1F)c(=O)c(C(=O)O)cn3C1CC1)CC2 | 1 (≈ 2.28 µM) | 128 (≈ 292 µM) |
| CN(Cc1cccc2ccccc12)c1cc2c(cc1F)c(=O)c(C(=O)O)cn2C1CC1 | 1 (≈ 2.4 µM) | 128 (≈ 307 µM) |
| Cc1nccn1-c1cc2c(cc1F)c(=O)c(C(=O)O)cn2C1CC1 | 32 (≈ 97.8 µM) | > 512 |
| O=C(O)c1cn(C2CC2)c2cc(N3CCNCC3)c(F)cc2c1=O [CIPROFLOXACIN] | 0.5 (≈ 1.51 µM) | 256 (≈ 773 µM) |
| CC1(C)[C@H](C(=O)O[C@H](C#N)c2cccc(Oc3ccccc3)c2)[C@@H]1/C=C(\Cl)C(F)(F)F [GAMMA-CYHALOTHRIN] | > 512 | > 512 |
| Nc1nnc(-c2cccc(Cl)c2Cl)c(N)n1 [LAMOTRIGINE] | > 512 | > 512 |
| CO[C@@]12[C@H](COC(N)=O)C3=C(C(=O)C(C)=C(N)C3=O)N1C[C@@H]1N[C@@H]12 [MITOMYCIN] | 0.5 (≈ 1.5 µM) | 4 (≈ 12 µM) |
